Experimental data: article PMC7660780 (Journal of the American Heart Association: Cardiovascular …, 2020)
In brackets after ≈: the same amount, converted by molar mass. Several values for one entry are separate records, joined by “and”; a condition that tells them apart may be missing. Equal values may be shown once. Entries after “also recorded” stand apart in the source; their conditions may differ.

Assays:
Type in all cases: in vivo, human
[1] = Safety measures in healthy volunteers; settings: HVs
In short: (§1)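 The trial was double-blind, placebo-controlled and dose-escalating. In each cohort, 2 sentinels were dosed, then 5 more were randomized 4:1 to drug or placebo. Each received a single weight-based SC deltoid injection of 0.18–0.52 mL, followed by 15 min gentle pressure. Injection site checks, platelet counts, laboratory tests and clinical assessments ran at set times through 24 h and at 7 days. Adverse events were graded by CTCAE.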

[2] = Safety measures in patients with stable CAD receiving aspirin; settings: stable CAD on aspirin
In short: as §1

[3] = Population pharmacokinetic model
[4] = test system: ADP‐induced platelet aggregation (20 μmol/L)
In short: (§2)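 Each participant got a single SC deltoid dose. Blood was drawn at baseline and at set times to 24 h into PPACK (100 μmol/L final). PRP was spun at 600 g or 300 g for 5 min at RT, and PPP at 2000 g for 9 min. High PRP counts were lowered with PPP. Turbidometric aggregation used 20 μmol/L ADP. IPA is the % fall in primary slope (≥15 s, 0.5 s sampling) versus the baseline sample, reported as mean±SD.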

[5] = test system: ADP‐induced platelet aggregation (20 μmol/L); experiment: Ex vivo inhibition of ADP-induced platelet aggregation; settings: healthy volunteers
In short: as §2

[6] = RUC‐4 whole blood levels by LC-MS/MS; settings: dose‐expansion group 0.075 mg/kg SC
[7] = Safety and tolerability, summary statements over the whole study
In short: as §1

[8] = test system: ADP‐induced platelet aggregation (20 μmol/L); experiment: Population pharmacodynamic model; settings: for IC50: value ± spread as printed in pharmacokinetic data section
[9] = test system: ADP‐induced platelet aggregation (20 μmol/L); experiment: Ex vivo inhibition of ADP-induced platelet aggregation; settings: for IPA Mean (SD): 15 min post-dose; for IPA of the 1 participant who did not achieve the BED: 0.075 mg/kg SC dose escalation
[10] = dose escalation 0.04 mg/kg (n=2)
[11] = dose escalation 0.05 mg/kg (n=6)
[12] = dose escalation 0.075 mg/kg (n=6)
[13] = dose expansion 0.075 mg/kg (n=12)
[14] = 0.075 mg/kg SC, HVs and patients with stable CAD taking aspirin
[15] = stable CAD on aspirin, 0.075 mg/kg SC, dose escalation

In the case of `NCC(=O)Nc1cncc(-c2nn3c(=O)cc(N4CCNCC4)nc3s2)c1` [RUC‐4], the “No. of TESAEs” value ([1]; 0.05 mg/kg (n=6)) is reported as 0, the “Patients reporting a TEAE of bruising at the injection site” value (“Patients reporting a TEAE of bruising” below) ([1]; 0.05 mg/kg (n=6)) is reported as 0 (0.0) n (%) and the “Patients reporting a non‐AE bruising at the injection site event” value (“Patients reporting a non‐AE bruising” for short) ([1]; 0.05 mg/kg (n=6)) is reported as 2 (33.3) n (%). For the same molecule, the “Patients reporting at least 1 bleeding AE” value ([1]; 0.05 mg/kg (n=6)) was 0 (0.0) n (%), the “Patients reporting at least 1 injection site reaction adverse event” value ([1]; 0.05 mg/kg (n=6)) was 0 (0.0) n (%) and the “Patients reporting at least 1 related TEAE with CTCAE grade ≥3” value (“Patients reporting … with CTCAE grade ≥3” for short) ([1]; 0.05 mg/kg (n=6)) was 0 (0.0) n (%). For the same molecule, the “non‐AE bruising at the injection site, Grade 1” value (“non‐AE bruising … Grade 1” for short) ([1]; 0.05 mg/kg (n=6)) was 2 (33.3) n (%), the “non‐AE bruising at the injection site, Grade 2” value (“non‐AE bruising … Grade 2” below) ([1]; 0.05 mg/kg (n=6)) was 0 (0.0) n (%) and the “No. of TESAEs” value ([1]; 0.075 mg/kg (n=6)) was 0. For the same molecule, the “Patients reporting a TEAE of bruising” value ([1]; 0.075 mg/kg (n=6)) was 0 (0.0) n (%), the “Patients reporting a non‐AE bruising” value ([1]; 0.075 mg/kg (n=6)) was 0 (0.0) n (%) and the “Patients reporting at least 1 bleeding AE” value ([1]; 0.075 mg/kg (n=6)) was 0 (0.0) n (%). For the same molecule, the “Patients reporting at least 1 injection site reaction adverse event” value ([1]; 0.075 mg/kg (n=6)) was 0 (0.0) n (%), the “Patients reporting … with CTCAE grade ≥3” value ([1]; 0.075 mg/kg (n=6)) was 0 (0.0) n (%) and the “non‐AE bruising … Grade 1” value ([1]; 0.075 mg/kg (n=6)) was 0 (0.0) n (%). The “non‐AE bruising … Grade 2” value ([1]; 0.075 mg/kg (n=6)) was 0 (0.0) n (%), the “No. of TESAEs” value [2, 10] was 0 and the “Patients reporting a TEAE of bruising” value [2, 10] was 0 (0.0) n (%). The “Patients reporting a non‐AE bruising” value [2, 10] was 0 (0.0) n (%), the “Patients reporting at least 1 bleeding AE” value [2, 10] was 0 (0.0) n (%) and the “Patients reporting at least 1 injection site reaction AE” value [2, 10] was 0 (0.0) n (%). The “Patients reporting … with CTCAE grade ≥3” value [2, 10] was 0 (0.0) n (%), the “non‐AE bruising … Grade 1” value [2, 10] was 0 (0.0) n (%) and the “non‐AE bruising … Grade 2” value [2, 10] was 0 (0.0) n (%). The “No. of TESAEs” value [2, 11] was 0, the “Patients reporting a TEAE of bruising” value [2, 11] was 0 (0.0) n (%) and the “Patients reporting a non‐AE bruising” value [2, 11] was 2 (33.3) n (%). The “Patients reporting at least 1 bleeding AE” value [2, 11] was 0 (0.0) n (%), the “Patients reporting at least 1 injection site reaction AE” value [2, 11] was 0 (0.0) n (%) and the “Patients reporting … with CTCAE grade ≥3” value [2, 11] was 0 (0.0) n (%). For the same molecule, the “non‐AE bruising … Grade 1” value [2, 11] was 2 (33.3) n (%), the “non‐AE bruising … Grade 2” value [2, 11] was 0 (0.0) n (%) and the “No. of TESAEs” value [2, 12] was 0. For the same molecule, the “Patients reporting a TEAE of bruising” value [2, 12] was 0 (0.0) n (%), the “Patients reporting a non‐AE bruising” value [2, 12] was 4 (66.7) n (%) and the “Patients reporting at least 1 bleeding AE” value [2, 12] was 0 (0.0) n (%). For the same molecule, the “Patients reporting at least 1 injection site reaction AE” value [2, 12] was 0 (0.0) n (%), the “Patients reporting … with CTCAE grade ≥3” value [2, 12] was 0 (0.0) n (%) and the “non‐AE bruising … Grade 1” value [2, 12] was 4 (66.7) n (%). The “non‐AE bruising … Grade 2” value [2, 12] was 0 (0.0) n (%), the “No. of TESAEs” value [2, 13] was 0 and the “Patients reporting a TEAE of bruising” value [2, 13] was 0 (0.0) n (%). For the same molecule, the “Patients reporting a non‐AE bruising” value [2, 13] was 5 (41.7) n (%), the “Patients reporting at least 1 bleeding AE” value [2, 13] was 0 (0.0) n (%) and the “Patients reporting at least 1 injection site reaction AE” value [2, 13] was 0 (0.0) n (%). For the same molecule, the “Patients reporting … with CTCAE grade ≥3” value [2, 13] was 0 (0.0) n (%), the “non‐AE bruising … Grade 1” value [2, 13] was 5 (41.7) n (%) and the “non‐AE bruising … Grade 2” value [2, 13] was 0 (0.0) n (%). The “No. of TESAEs” value ([2]; total RUC‐4 0.075 mg/kg (n=18)) was 0, the “Patients reporting a TEAE of bruising” value ([2]; total RUC‐4 0.075 mg/kg (n=18)) was 0 (0.0) n (%) and the “Patients reporting a non‐AE bruising” value ([2]; total RUC‐4 0.075 mg/kg (n=18)) was 9 (50.0) n (%). The “Patients reporting at least 1 bleeding AE” value ([2]; total RUC‐4 0.075 mg/kg (n=18)) was 0 (0.0) n (%), the “Patients reporting at least 1 injection site reaction AE” value ([2]; total RUC‐4 0.075 mg/kg (n=18)) was 0 (0.0) n (%) and the “Patients reporting … with CTCAE grade ≥3” value ([2]; total RUC‐4 0.075 mg/kg (n=18)) was 0 (0.0) n (%). For the same molecule, the “non‐AE bruising … Grade 1” value ([2]; total RUC‐4 0.075 mg/kg (n=18)) was 9 (50.0) n (%), the “non‐AE bruising … Grade 2” value ([2]; total RUC‐4 0.075 mg/kg (n=18)) was 0 (0.0) n (%) and the “Vp/F (apparent peripheral volume of distribution), geometric mean” value ([3]; SC, All Subjects) was 221 L. The “effect of aspirin on RUC‐4 pharmacokinetics or pharmacodynamics” value ([3]; pharmacokinetic and pharmacodynamic models, covariate aspirin) was “did not significantly affect”, the “platelet inhibition (high‐grade)” value [4, 14] was over 80% and the “time to onset of high-grade platelet inhibition” value [4, 14] was under 15 min. The “time within which platelet inhibition largely resolved” value [4, 14] was at most 2 h, the “time to peak of blood drug levels and platelet inhibition” value ([4]; subcutaneous administration) was at most 15 min and the “time to onset of high-grade inhibition of platelet aggregation” value ([4]; subcutaneous, 20 μmol/L of ADP) was under 15 min. The “time to return of IPA toward baseline” value ([4]; subcutaneous, 20 μmol/L of ADP) was at most 2 h, the “inhibition of platelet aggregation (high‐grade)” value ([4]; subcutaneous, 20 μmol/L of ADP, across the study populations) was over 80% and the “IPA mean±SD” value ([5]; 0.05 mg/kg SC (n=6), 15 minutes) was 71.8%±15.0%. For the same molecule, the “return of IPA toward baseline” value ([5]; 0.075 mg/kg SC) was at most 4 h, the “IPA mean±SD” value ([5]; 0.075 mg/kg SC (n=6), 15 minutes, 0.075 mg/kg) was 84.7%±16.7% and 84.7% and the IPA median ([5]; 0.075 mg/kg SC, 15 minutes) was 88.0%. For the same molecule, the “IPA of the individual participants not achieving the BED” value ([5]; 0.075 mg/kg SC, 15 minutes, 0.075 mg/kg) was 76.5% and 55.8%, the “IPA of the individual participants not achieving the BED” value ([5]; 0.075 mg/kg SC, 30 minutes postdose, 0.075 mg/kg) was 68.6% and 73.1% and the “whole blood level of RUC‐4, group mean excluding the outlying participant” value ([6]; 5 minutes) was 26.8 ± 26.5 ng/mL. The “whole blood level of RUC‐4, one CAD participant with much higher levels” value (shortened to “whole blood level … with much higher levels”) ([6]; 5 minutes) was 384 ng/mL, the “whole blood level of RUC‐4, group mean excluding the outlying participant” value ([6]; 15 minutes) was 74.3 ± 38.6 ng/mL and the “whole blood level … with much higher levels” value ([6]; 15 minutes) was over 500 ng/mL. The “whole blood level of RUC‐4, group mean excluding the outlying participant” value ([6]; 30 minutes) was 71.3 ± 30.5 ng/mL, the “whole blood level … with much higher levels” value ([6]; 30 minutes) was 307 ng/mL and the “whole blood level of RUC‐4, group mean excluding the outlying participant” value ([6]; 60 minutes) was 40.3 ± 7.3 ng/mL. For the same molecule, the “whole blood level … with much higher levels” value ([6]; 60 minutes) was 131 ng/mL, the “adverse events leading to study drug discontinuation” value [7] was “none leading to study drug discontinuation” and the “drug‐related changes in laboratory values” [7] was “no drug‐related changes in laboratory values”. For the same molecule, the “injection site reactions (including bruising), severity” value [7] was “mild”, the “platelet counts during the course of treatment” value [7] was “stable” and the “transient reduction in platelet count, single participant” value [7] was 120 000 /μL. The serious adverse events ([7]; SC 0.04-0.075 mg/kg) was “no serious adverse events; also recorded: No SAEs were observed”, the “bleeding events, number of patients” value ([7]; limited to the injection site) was 3 patients and the “severity of bleeding events” value ([7]; modified Bleeding Academic Research Consortium type 1) was “mild”. The “IC50, geometric mean” value ([8]; cohort with aspirin) was 0.0338 µg/mL (≈ 0.0875 µM), the “IC50, geometric mean” value ([8]; cohort without aspirin) was 0.0342 µg/mL (≈ 0.0885 µM) and the “gamma (coefficient)” value ([8]; sigmoidal Emax model) was 1.31. For the same molecule, the IC50 ([8]; with aspirin) was 0.0347 ± 0.0079 µg/mL (≈ 0.0898 µM), the IC50 ([8]; without aspirin) was 0.0348 ± 0.0067 µg/mL (≈ 0.0901 µM) and the “IPA of the one CAD participant with much higher whole blood levels” value ([9]; dose‐expansion group 0.075 mg/kg SC, 5, 15, 30, and 60 minutes time points) was 100%. The “IPA Mean (SD)” value ([9]; stable CAD on aspirin, 0.04 mg/kg SC, 0.04 mg/kg) was 53.6%±17.0%, the “IPA Mean (SD)” value ([9]; stable CAD on aspirin, 0.05 mg/kg SC, 0.05 mg/kg) was 76.9%±10.6% and the “IPA of the 1 participant who did not achieve the BED” value ([9]; stable CAD on aspirin, 15 minutes) was 65.4%. For the same molecule, the “IPA of the 1 participant who did not achieve the BED” value ([9]; stable CAD on aspirin, 30 minutes) was 86.5%, the “participants achieving the BED” value [9, 15] was 5 of 6 and the “return of IPA toward baseline” value [9, 15] was at most 4 h. For the same molecule, the “participants achieving the BED” value ([9]; stable CAD on aspirin, 0.075 mg/kg SC, dose expansion, additional participants) was 6 of the 12, the “IPA mean±SD” value ([9]; stable CAD on aspirin, 0.075 mg/kg SC, high‐weight group, 15 minutes) was 88.0%±14.4% and the “IPA mean±SD” value ([9]; stable CAD on aspirin, 0.075 mg/kg SC, high‐weight group, 30 minutes) was 85.4%±21.0. The “IPA mean±SD” value ([9]; stable CAD on aspirin, 0.075 mg/kg SC, low‐weight group, 15 minutes) was 63.2%±21.4% and the “IPA mean±SD” value ([9]; stable CAD on aspirin, 0.075 mg/kg SC, low‐weight group, 30 minutes) was 67.8%±14.7%.
